Activity calls are given as the source filed them. The rule behind the calls is not given here.
Key:
Erythrocyte [1] = assay: Cytoprotection against AAPH-induced haemolysis in human erythrocytes at 0.01 to 1 mg/l pre-incubated for 20 mins before 60 mM AAPH addition for 4 hrs by spectrophotometric analysis; type: functional; details: in the assay text read “0.025 to 0.1 mg/ml” for “0.01 to 1 mg/l”
Outline: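 Human erythrocytes (RBCs) pre-incubated 20 min with compound or the standards Trolox and BHT, then challenged with 60 mM AAPH to induce free-radical haemolysis. Data are means SD (n = 4), with significance set at p < 0.05.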

[2] = Hemolytic activity in human erythrocytes at 0.1 mg/ml incubated for 60 mins by spectrophotometric analysis; type: ADME, cell-based, Erythrocyte; details: read-out: Activity
Outline: (§1)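 RBCs were incubated with compound for 60 min. Haemolysis below 5% was taken as not significant.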

[3] = Antioxidant activity assessed as DPPH radical scavenging activity at 0.025 to 0.1 mg/ml incubated for 30 mins in dark by spectrophotometric analysis; type: functional
[4] = Induction of hemolysis in human erythrocytes assessed as effect on osmotic resistance at 0.1 mg/ml incubated for 60 mins by erythrocyte osmotic fragility assay; type: cell-based; details: 1 h
Outline: (§2)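 After 60 min of compound treatment, RBC osmotic resistance was expressed as %NaCl and compared with untreated control cells (p < 0.05).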

Erythrocyte [5] = assay: Hemolytic activity in human erythrocytes assessed as change in cell shape by measuring discocytes level at 0.1 mg/ml incubated for 60 mins by […]; type: ADME, cell-based; details: 1 h
[6] = Metal chelating activity of the compound assessed as inhibition of Fe2+-ferrozine complex formation incubated for 10 mins by spectrophotometric analysis; type: functional
[7] = Antioxidant activity assessed as DPPH radical scavenging activity at 0.1 mg/ml incubated for 30 mins in dark by spectrophotometric analysis relative to trolox; type: functional
[8] = Antioxidant activity assessed as ferric ion reducing activity using Fe3+(CN-)6 incubated for 20 mins by spectrophotometric analysis; type: functional
[9] = Antioxidant activity assessed as ferric ion reducing activity using Fe3+(CN-)6 at 0.025 to 0.1 mg/ml incubated for 20 mins by spectrophotometric analysis relative to trolox; type: functional; design: scale not given: the % may be the effect or the level left
[10] = Antioxidant activity assessed as ferric ion reducing activity using Fe3+(CN-)6 at 0.025 to 0.1 mg/ml incubated for 20 mins by spectrophotometric analysis relative to BHT; type: functional
[11] = Antioxidant activity assessed as DPPH radical scavenging activity at 0.1 mg/ml incubated for 30 mins in dark by spectrophotometric analysis relative to BHT; type: functional
[12] = Antioxidant activity assessed as ferric ion reducing activity using Fe3+(CN-)6 at 0.1 mg/ml incubated for 20 mins by spectrophotometric analysis relative to trolox; type: functional; design: scale not given: the % may be the effect or the level left
[13] = Antioxidant activity assessed as DPPH radical scavenging activity incubated for 30 mins in dark by spectrophotometric analysis; type: functional
[14] = Antioxidant activity assessed as ferric ion reducing activity using Fe3+(CN-)6 at 0.1 mg/ml incubated for 20 mins by spectrophotometric analysis relative to BHT; type: functional
[15] = Induction of hemolysis in human erythrocytes assessed as change in RBC shape by measuring echinocytes and spherocytes level at 0.1 mg/ml preincubated for 60 mins followed by AAPH induction measured after 4 hrs by […]; type: cell-based
[16] = Hemolytic activity in human erythrocytes at 0.025 mg/ml incubated for 60 mins by spectrophotometric analysis; type: ADME, cell-based, Erythrocyte; details: read-out: Activity; outline: as §1
[17] = Hemolytic activity in human erythrocytes at 0.05 mg/ml incubated for 60 mins by spectrophotometric analysis; type: ADME, cell-based, Erythrocyte; details: read-out: Activity; outline: as §1
Erythrocyte [18] = assay: Hemolytic activity in human erythrocytes assessed as echinocytes/spherocytes formation incubated for 60 mins by microscopic analysis; type: ADME, cell-based; details: 1 h
Outline: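 RBCs were incubated with compound for 60 min, and cell morphology was then assessed by optical microscopy for echinocytes, spherocytes and RBC ghosts.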

[19] = Induction of hemolysis in human erythrocytes assessed as reduction in osmotic resistance at 0.1 mg/ml incubated for 60 mins by erythrocyte osmotic fragility assay relative to NaCl (reference value: 0.451%); type: cell-based; design: scale not given: the % may be the effect or the level left; details: 1 h; outline: as §2

Row | SMILES | Activity (Erythrocyte [1]) | hemolysis at 1 h, 0.1 mg/ml [2] [%] | Activity [3] [%] | Activity [4] | Activity (Erythrocyte [5]) | Activity [6] | further results
1 | Cc1c(C)c2c(c(C)c1O)CCC(C)(C(=O)O)O2 (centres undefined) | Active |  |  |  |  |  | 
2 | Cn1c(=S)c2c(ncn2C)n(C)c1=S | Active | 0 to 5 | < 10 | Non-Toxic | Non-Toxic | inactive | 
3 | Cn1c(=S)c2c(ncn2C)n(C)c1=O | Active | 0 to 5 | < 10 | Non-Toxic | Non-Toxic | inactive | 
4 | CCSc1nc2c(c(=O)n(C)c(=O)n2C)n1C | 10% | 0 to 5 | < 10 | Non-Toxic | Non-Toxic | inactive | 
5 | Cn1c(=O)c2c(nc(SC(C)(C)C)n2C)n(C)c1=O | inactive | 0 to 5 | < 10 | Non-Toxic | Non-Toxic | inactive | 
6 | Cc1cc(C(C)(C)C)c(O)c(C(C)(C)C)c1 |  |  |  |  |  |  | Activity [7]: Active; Activity [8]: Active
7 | CC(C)Sc1nc2c(c(=O)n(C)c(=O)n2C)n1C | 10% | 0 to 5 |  | Non-Toxic | Non-Toxic | inactive | Activity [9]: 38%; Activity [10]: Active; Activity [7]: 34%; Activity [11]: Active
8 | CCCSc1nc2c(c(=O)n(C)c(=O)n2C)n1C | inactive | 0 to 5 | < 10 | Non-Toxic | Non-Toxic | inactive | 
9 | CSc1nc2c(c(=O)n(C)c(=O)n2C)n1C | 10% | 0 to 5 | < 10 | Non-Toxic | Non-Toxic | inactive | 
10 | Cn1c(=O)c2c(nc(SC(=S)N3CCCC3)n2C)n(C)c1=O | Active | 0 to 5 |  | Non-Toxic | Non-Toxic | inactive | Activity [12]: 65%; Activity [13]: Dose-dependent effect; Activity [14]: Active; Activity [7]: 67%; Activity [8]: Dose-dependent effect
11 | Cn1c(=O)c2c(ncn2C)n(C)c1=O [CAFFEINE] | 10% | 0 to 5 | < 10 | Non-Toxic | Non-Toxic | inactive | 
12 | Cn1c(=O)c2c(nc(Sc3ccccc3)n2C)n(C)c1=O | inactive | 57.2 | < 10 | Toxic |  | inactive | Activity [15]: Toxic; hemolysis at 1 h, 0.025 mg/ml [16]: < 5%; hemolysis at 1 h, 0.05 mg/ml [17]: 26.9%; Activity (Erythrocyte [18]): Toxic; Activity [19]: 0.488%

From ChEMBL document CHEMBL4428045, “Antioxidant properties of thio-caffeine derivatives: Identification of the newly synthesized 8-[(pyrrolidin-1-ylcarbonothioyl)sulfanyl]caffeine as antioxidant and highly potent cytoprotective agent” (Bioorg Med Chem Lett, 2016)
